According to publication PMC8137579 (Cancer research, 2021):
“Also recorded” adds a separate entry of the source. Read-outs that look alike come from different tables or passages of the source.

How the values were obtained:
[1] = target: HuR dimerization (HuR-Nluc + HuR-Cluc reporter, U251 cells) (Homo sapiens, UniProt Q15717); assay: cell-based split firefly luciferase - HuR dimerization assay
Procedure, shortened: (§1)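 Stable U251 lines carried doxycycline-inducible HuR-Nluc plus HuR-Cluc (dimer reporter) or full-length Fluc (control reporter), kept under hygromycin B and G418. 30,000–50,000 cells/well were induced with doxycycline 0.75 ug/ml for 48 h, then given test compound or vehicle for 6 h. Luminescence was read with D-luciferin substrate.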

primary human astrocytes = assay: toxicity in primary human astrocytes; assay type: cell-based
Procedure, shortened: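 Primary human neurons (poly-L-lysine plates) or astrocytes were treated up to 25 uM for 48 h. Cells were fixed in 3.7% paraformaldehyde (pH 7.4) for 13 min, permeabilised with 0.3% Triton X-100 and blocked with 3% BSA/glycine. Staining used anti-cleaved caspase-3 (1:200, overnight 4°C) and Alexa 594 secondary, with DAPI counterstain. Percent positive cells was scored; at least three experiments.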

[2] = system: U251 cells expressing Fluc construct; assay: split firefly luciferase assay, control reporter; assay type: cell-based
Procedure, shortened: as §1

U251 cell line [3] = assay: soft agar colony formation assay, U251; assay type: cell-based
Procedure, shortened: (§2)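 Soft agar format: cells embedded in a 0.45% low-melting agarose top layer over a 0.9% agarose bottom layer. Colonies were stained with 0.1% crystal violet and counted after three weeks. n=3 attached, n=4 soft agar; Student t-test.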

[4] = in vivo pharmacokinetic assessment; design: species or system C57Bl/6 mice; settings: mouse
XD456 cell line [5] = assay: attached cell colony formation assay, XD456; assay type: cell-based, human
XD456 cell line [6] = assay: soft agar colony formation assay, XD456; assay type: cell-based, human
Procedure, shortened: as §2

LN229 glioma cell line [7] = assay: PrestoBlue cell viability assay, LN229; assay type: cell-based; settings: read-out: IC50 cell viability, 48 hours of treatment
Procedure, shortened: (§3)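 PrestoBlue viability read-out after 48 h exposure to the test compound. U251 and LN229 were grown in DMEM/F12 with 10% FBS, 2 mM L-glutamine and 100 U/ml penicillin/streptomycin. Data were normalised to vehicle-treated cells, and dose-response curves were fitted with the Boltzmann equation to give IC50; n=5 per cell line.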

HuR protein = assay: western blot of HuR protein levels; assay type: cell-based
[8] = target: interaction of the HuR protein with Bcl2 and Mcl1 mRNAs (Homo sapiens, UniProt Q15717); assay: HuR/mRNA co-immunoprecipitation assay; assay type: cell-based; settings: U251 cells
Procedure, shortened: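 Run in U251 cells with the RiboCluster Profiler RIP-assay kit and a polyclonal anti-HuR antibody. Co-precipitated Bcl2 and Mcl1 transcripts and 18S RNA were quantified by Taqman with gene-specific probes. Binding was compared with vehicle-treated control.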

aqueous solubility = assay type: physicochemical
Bcl2 mRNA = assay: Taqman quantification of Bcl2 mRNA in glioma cell lines; assay type: cell-based; settings: 10 uM for 24 hours
[9] = system: PDGx XD456 glioma cell line; assay: cell cycle analysis; assay type: cell-based, human; settings: 10 uM for 18 hours
LN229 glioma cell line [10] = assay: cell cycle analysis; assay type: cell-based; settings: 10 uM for 18 hours
[11] = system: PDGx XD456 intracranial glioma; assay: in vivo mouse intracranial glioma model; design: species or system athymic nude mice; settings: 15 mg/kg, twice a day for three weeks, intraperitoneal
Procedure, shortened: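 Athymic nude mice bore intracranial PDGx XD456 cells transduced with firefly luciferase and EGFP. After 4.5 days of tumour establishment, mice were randomised to vehicle or test compound, 15 mg/kg ip twice daily for three weeks. Tumour bioluminescence (radiance) was imaged at weeks 2 and 3, with body weight tracked; n=5, Student t-test. Brain slices were checked for EGFP and immunostained for HuR, Bcl2 and Mcl1.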

[12] = system: Bcl2 and Mcl1 protein levels; assay: western blot of Bcl2 and Mcl1 proteins in cytoplasmic fractions; assay type: cell-based; settings: U251 and XD456; 10 uM for 48 hours
Procedure, shortened: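 U251 and PDGx XD456 cells were treated for 48 h with test compound or vehicle. Nuclear and cytoplasmic fractions were separated with NE-PER reagents and verified by lamin A/C (nuclear) and tubulin alpha (cytoplasmic). Bcl2 and Mcl1 were detected by western blot.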

[13] = system: cleaved caspase-3 and cleaved PARP; assay: western blot of apoptosis markers; assay type: cell-based; settings: glioma cell lines; 10 uM for 48 hours
Procedure, shortened: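 Glioma cell lines were given 10 uM test compound or vehicle for 48 h. Cleaved PARP and cleaved caspase-3 were probed by western blot.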

Mcl1 mRNA = assay: Taqman quantification of Mcl1 mRNA in glioma cell lines; assay type: cell-based; settings: for average decrease of Mcl1/18S mRNA ratio: 10 uM for 24 hours
Procedure, shortened: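 Glioma cells (U251, U87, LN229) were exposed to 10 uM test compound or vehicle for 24 h. mRNA was isolated with RNeasy Mini Kit and QIAshredder columns. Bcl2, Mcl1 and 18S transcripts were quantified by Taqman gene-specific probes. Bcl2/18S and Mcl1/18S ratios were compared with vehicle control; three experiments.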

U251 glioma cell line [14] = assay: PrestoBlue cell viability assay, U251; assay type: cell-based
Procedure, shortened: as §3

kinases = assay: SelectScreen kinase profiling; assay type: biochemical; settings: compared to the parent SRI-41664
Procedure, shortened: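 Done as an outsourced SelectScreen kinase profiling service. 10-point titrations were run against NTRK1, AAK1, IRAK1, PIM1 and cMET kinases.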

[15] = system: PDGx XD456 glioma cell line; assay: PrestoBlue cell viability assay, XD456; assay type: cell-based, human; settings: read-out: IC50 cell viability, 48 hours of treatment
U251 glioma cell line [16] = assay: cell cycle analysis; assay type: cell-based; settings: 10 uM for 18 hours
U251 cell line [17] = assay: attached cell colony formation assay, U251; assay type: cell-based
primary human neurons = assay: toxicity in primary human neurons; assay type: cell-based

HuR dimerization (HuR-Nluc + HuR-Cluc reporter, U251 cells), sequence (Q15717 2-326 limits assumed): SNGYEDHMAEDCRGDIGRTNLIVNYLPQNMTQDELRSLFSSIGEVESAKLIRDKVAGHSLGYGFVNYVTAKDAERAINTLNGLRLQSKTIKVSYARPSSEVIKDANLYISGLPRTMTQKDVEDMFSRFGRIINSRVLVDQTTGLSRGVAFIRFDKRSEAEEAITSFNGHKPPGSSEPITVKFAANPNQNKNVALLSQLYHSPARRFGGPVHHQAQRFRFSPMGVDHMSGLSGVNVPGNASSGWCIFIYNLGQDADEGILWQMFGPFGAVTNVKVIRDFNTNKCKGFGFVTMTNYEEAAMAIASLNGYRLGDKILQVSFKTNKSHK
interaction of the HuR protein with Bcl2 and Mcl1 mRNAs, sequence (Q15717 2-326 limits assumed): as above

SMILES: CN(c1ccc2ncc(-c3ccc4cn[nH]c4c3)n2n1)C1CCOCC1 [SRI-42127]
- maximum inhibition of HuR dimerization ([1]; 6 hours of cell treatment): 90±1%
- IC50 for inhibition of HuR dimerization, after increase in HuR dimerization by two fold ([1]; U251 with dox-inducible HuR-dimerization reporters, 6 hours): 1900 ± 100 nM
- HuR inhibition potential in the presence of kinase inhibitors ([1]; all evaluated kinase inhibitors): retained its HuR inhibition potential
- IC50 ([1]; read-out: IC50 for inhibition of HuR dimerization, before increase in HuR dimerization, U251 with dox-inducible HuR-dimerization reporters, 6 hours): 1200 ± 100 nM
- IC50 ([1]; read-out: IC50 of inhibition of HuR dimerization, U251 cells co-expressing HuR-Nluc and HuR-Cluc, 6 hours of treatment): 1200 ± 200 nM
- astrocyte cytotoxicity (primary human astrocytes; concentrations below 15 uM): low neuronal and astrocyte cytotoxicity
- cleaved caspase-3 activation in astrocytes (primary human astrocytes; up to 15 uM): did not observe significant alterations
- half inhibition in the control reporter assay [2]: half inhibitions were not reached
- number of colonies (U251 cell line [3]; 3uM): 90±70
- number of colonies (U251 cell line [3]; 10 uM): No significant numbers of colonies were detected
- brain-to-plasma concentration ratio [4]: 0.42±0.05
- BBB permeability ([4]; in vivo): superior BBB permeability
- half-life ([4]; 10 mg/kg by IP): 9.6 min
- number of colonies (XD456 cell line [5]; 3uM): 34±12
- number of colonies (XD456 cell line [5]; 10 uM): No significant numbers of colonies were detected
- number of colonies (XD456 cell line [6]; 3uM): 39±6
- number of colonies (XD456 cell line [6]; 10 uM): No significant numbers of colonies were detected
- IC50 (LN229 glioma cell line [7]): 3200 ± 600 nM
- total HuR protein levels (HuR protein; 3 uM and 10 uM, 8–12 hours of treatment): did not alter
- HuR cytoplasmic levels versus control (HuR protein; prolonged treatment): decrease
- interaction of HuR protein with Bcl2 and Mcl1 mRNAs compared to control [8]: significant reduction
- aqueous solubility (aqueous solubility): readily soluble
- average decrease of Bcl2/18S mRNA ratio (Bcl2 mRNA; LN229): 95±2%
- average decrease of Bcl2/18S mRNA ratio (Bcl2 mRNA; U87): 95±2%
- average decrease of Bcl2/18S mRNA ratio (Bcl2 mRNA; U251): 96±2%
- average decrease of Bcl2/18S mRNA ratio (Bcl2 mRNA; XD456): 96±2%
- increase of cells in G1 phase compared to control [9]: 210±40%
- reduction of cells in S phase compared to control [9]: 70±3%
- increase of cells in G1 phase compared to control (LN229 glioma cell line [10]): 56±28%
- reduction of cells in S phase compared to control (LN229 glioma cell line [10]): 60±3%
- tumor progression (tumor reporter luminescence signal) compared to control group [11]: reduction of tumor progression; also recorded: not statistically significant
- weight changes compared to the control group [11]: not significant
- Bcl2 and Mcl1 protein levels in cytoplasmic fractions compared to control [12]: dramatic reduction
- signs of apoptosis [13]: cleaved caspase-3 and cleaved PARP
- average decrease of Mcl1/18S mRNA ratio (Mcl1 mRNA; LN229): 87±8%
- average decrease of Mcl1/18S mRNA ratio (Mcl1 mRNA; U87): 86±7%
- average decrease of Mcl1/18S mRNA ratio (Mcl1 mRNA; U251): 95±3%
- average decrease of Mcl1/18S mRNA ratio (Mcl1 mRNA; XD456): 90±9%
- reduction in Mcl1 mRNA compared to control (Mcl1 mRNA; range over U251, U87, LN229, XD456, 10 uM, 24 h): 87–95%
- IC50 for inhibition of cell viability, after enhancement of HuR-dimer formation by two fold (U251 glioma cell line [14]; U251 with dox-inducible HuR-dimerization reporters, 48 hours): 8000 ± 800 nM
- IC50 (U251 glioma cell line [14]; read-out: IC50 cell viability, U251, 48 hours of treatment): 2800 ± 600 nM
- IC50 (U251 glioma cell line [14]; read-out: IC50 for inhibition of cell viability, before enhancement of HuR-dimer formation, U251 with dox-inducible HuR-dimerization reporters, 48 hours): 2800 ± 400 nM
- kinase inhibition potential (kinases): reduced kinase inhibition potential
- IC50 [15]: 4000 ± 600 nM
- increase of cells in G1 phase compared to control (U251 glioma cell line [16]): 97±33%
- reduction of cells in S phase compared to control (U251 glioma cell line [16]): 65±4%
- number of colonies (U251 cell line [17]; 3uM): 49±28
- number of colonies (U251 cell line [17]; 10 uM): No significant numbers of colonies were detected
- decline of cellular metabolism of neurons (primary human neurons; 25 uM for 48 hours): about 44%
- neuronal cytotoxicity (primary human neurons; concentrations below 15 uM): low neuronal and astrocyte cytotoxicity
- cell numbers and cell sprouting of neurons (primary human neurons; up to 15 uM for 48 hours): remained unchanged
- morphological changes of neurons (primary human neurons; up to 15 uM for 48 hours): no morphological changes
- cleaved caspase-3 immunostaining in neurons (primary human neurons; up to 15 uM, 48 hours): no significant alterations
